# Data: ChEMBL document CHEMBL1154414, “In vitro and in vivo activities of T-705 against arenavirus and bunyavirus infections” (Antimicrob Agents Chemother, 2007)
# Calls of active or inactive are those of the source. The calls are words filed in the database; no cut-off is given here.
# Legend:
# Pichinde virus [1] = assay: Antiviral activity against Pichinde virus An 4763 infected Syrian golden hamster assessed as mean day of death at 30 mg/kg, po twice daily for 7 days administered 4 hrs before viral-challenge; format: functional
# Punta Toro virus [2] = assay: Antiviral activity against 500 PFU Punta Toro virus Adames infected C57BL/6 mouse assessed as mean viral titer per 0.1 g of liver at 75 mg/kg, po administered 4 hrs before viral challenge measured on day 4 of viral infection; format: functional
# Outline: (§1)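 Mice were infected subcutaneously with PTV and dosed by oral gavage twice daily; 5 per group (10 placebo) were killed on day 3 or 4. Liver homogenate or serum was serially diluted onto triplicate LLC-MK2 monolayers, and CPE was read 6–8 days later. 50% endpoints gave log10 CCID50 per 0.1 g liver or 0.1 ml serum. Detection range was 2.8–9.5; undetectable samples were assigned <2.8.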
# Tacaribe virus = assay: Antiviral activity against Tacaribe virus TRVL11573 assessed as reduction of 1 log10 unit viral titer yields after 7 to 8 days; format: functional; conditions: Mammarenavirus tacaribeense
# Punta Toro virus [3] = assay: Antiviral activity against 500 PFU Punta Toro virus Adames infected C57BL/6 mouse assessed as mean viral titer per 0.1 g of liver at 50 mg/kg, po administered 4 hrs before viral challenge measured on day 4 of viral infection; format: functional; outline: as §1
# Punta Toro virus [4] = assay: Antiviral activity against 500 PFU Punta Toro virus Adames infected C57BL/6 mouse assessed as survival at 50 mg/kg, po twice daily for 5 days administered 4 hrs before viral challenge; format: functional, organism-based; set-up: dose 50 mg/kg
# Outline: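 PTV was inoculated subcutaneously into mice in groups of 15 (25–30 placebo). Dosing was by oral gavage twice daily for 5–7 days, with T-705 suspended in 0.4% CMC and ribavirin in saline. Remaining animals were observed 21–28 days for survival and day of death. Test doses had first been checked for tolerance in uninfected animals.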
# Punta Toro virus [5] = assay: Antiviral activity against 500 PFU Punta Toro virus Adames infected C57BL/6 mouse assessed as mean day of death at 10 mg/kg, po twice daily for 5 days administered 4 hrs before viral challenge; format: functional
# Outline: (§2)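 Groups of 15 mice (25–30 placebo) were inoculated subcutaneously with PTV. Drug in 0.4% carboxymethylcellulose was given by oral gavage twice daily.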
# Punta Toro virus [6] = assay: Antiviral activity against 500 PFU Punta Toro virus Adames infected C57BL/6 mouse assessed as mean viral titer per 0.1 mL of serum at 25 mg/kg, po twice daily administered 4 hrs before viral challenge measured on day 4 of viral infection; format: functional; outline: as §1
# Punta Toro virus [7] = assay: Antiviral activity against 500 PFU Punta Toro virus Adames infected C57BL/6 mouse assessed as mean day of death at 75 mg/kg, po twice daily for 5 days administered 4 hrs before viral challenge; format: functional; outline: as §2
# Punta Toro virus [8] = assay: Antiviral activity against 500 PFU Punta Toro virus Adames infected C57BL/6 mouse assessed as mean serum ALT levels at 30 mg/kg, po twice daily administered 4 hrs before viral challenge measured on day 3 of viral infection; format: functional
# Outline: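 C57BL/6 mice received subcutaneous PTV, then oral gavage twice daily for 5–7 days. T-705 was given in 0.4% CMC and ribavirin in saline. Five mice per group (10 placebo) were killed on day 3 or 4, and serum was collected. ALT activity was measured by kinetic assay. Three sham-infected mice set baselines.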
# Punta Toro virus [9] = assay: Antiviral activity against 500 PFU Punta Toro virus Adames infected C57BL/6 mouse assessed as inhibition of liver damage at 75 mg/kg/day, po twice daily administered 4 hrs before viral challenge measured on day 3 of viral infection; format: functional, organism-based
# Outline: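 Mice were infected with PTV subcutaneously and dosed by oral gavage twice daily (0.4% CMC vehicle). Five animals per group (10 placebo) were sacrificed on day 3 or 4. Livers were scored 0–4 for hepatic icterus, where 0 is normal and 4 is maximal yellow coloration.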
# Pichinde virus [10] = assay: Antiviral activity against Pichinde virus An 4763 infected Syrian golden hamster assessed as mean serum ALT levels at 30 mg/kg, po twice daily for 7 days administered 4 hrs before viral-challenge measured on day 7 of viral infection; format: functional
# Pichinde virus [11] = assay: Antiviral activity against Pichinde virus An 4763 infected Syrian golden hamster assessed as inhibition of liver damage at 20 mg/kg, po twice daily for 7 days administered 24 hrs post viral-challenge measured on day 7 of viral infection; format: functional, organism-based; set-up: dose 20 mg/kg
# La Crosse virus = assay: Antiviral activity against La Crosse virus assessed as reduction of 1 log10 unit viral titer yields after 3 to 5 days; format: functional
# Punta Toro virus [12] = assay: Antiviral activity against 500 PFU Punta Toro virus Adames infected C57BL/6 mouse assessed as mean viral titer per 0.1 g of liver at 5 mg/kg, po twice daily administered 4 hrs before viral challenge measured on day 3 of viral infection; format: functional; outline: as §1
# Pichinde virus [13] = assay: Antiviral activity against Pichinde virus An 4763 infected Syrian golden hamster assessed as animals with detectable virus level in liver at 60 mg/kg, po twice daily for 7 days administered 4 hrs before viral-challenge measured on day 7 of viral infection; format: functional
# Pichinde virus [14] = assay: Antiviral activity against Pichinde virus An 4763 infected Syrian golden hamster assessed as animals with detectable virus level in serum at 30 mg/kg, po twice daily for 7 days administered 4 hrs before viral-challenge measured on day 7 of viral infection; format: functional
# Punta Toro virus [15] = assay: Antiviral activity against 50 PFU Punta Toro virus Adames infected C57BL/6 mouse assessed as survival at 10 mg/kg, po twice daily for 5 days administered 24 hrs post viral challenge; format: functional, organism-based; set-up: dose 10 mg/kg; outline: as §2
# Punta Toro virus [16] = assay: Antiviral activity against 500 PFU Punta Toro virus Adames infected C57BL/6 mouse assessed as mean viral titer per 0.1 mL of serum at 5 mg/kg, po twice daily administered 4 hrs before viral challenge measured on day 3 of viral infection; format: functional; outline: as §1
structure (smiles),measurement,setting,value
NC(=O)c1nc(F)cnc1O [FAVIPIRAVIR],Activity,Pichinde virus [1],12.5 days
same,log10CCID50,Punta Toro virus [2],<2.8
same,EC90,Tacaribe virus,6 µM
same,log10CCID50,Punta Toro virus [3],<2.8
same,Activity,Punta Toro virus [4],Active
same,Activity,Punta Toro virus [5],5 days
same,log10CCID50,Punta Toro virus [6],<3.3
same,Activity,Punta Toro virus [7],>21 days
same,Activity,Punta Toro virus [8],9 IU/L
same,Activity,Punta Toro virus [9],Active
same,Activity,Pichinde virus [10],378 IU/L
same,Activity,Pichinde virus [11],Active
same,EC90,La Crosse virus,7 µM
same,log10CCID50,Punta Toro virus [12],<2.8
same,Activity,Pichinde virus [13],0%
same,Activity,Pichinde virus [14],80%
same,Activity,Punta Toro virus [15],inactive
same,log10CCID50,Punta Toro virus [16],7.2
